# Assay results as given in ChEMBL document CHEMBL1681757, “Discovery of potent dipeptidyl peptidase IV inhibitors derived from β-aminoamides bearing substituted [1,2,3]-triazolopiperidines for the treatment of type 2 diabetes” (Bioorg Med Chem Lett, 2011).
# Columns and labels:
# [1] = Tmax in rat at 20 mg/kg, po; assay type: ADME, organism-based; parameters: dose 20 mg/kg, route oral; conditions: in vivo
# Procedure, shortened: (§1)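 Healthy male rats (200–220 g), four per group, dosed orally at 20 mg/kg. Plasma exposure parameters derived: Cmax, Tmax, terminal half-life after oral dosing, and area under the concentration curve.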
# [2] = Cmax in rat at 20 mg/kg, po; assay type: ADME, organism-based; parameters: dose 20 mg/kg, route oral; conditions: in vivo; procedure, shortened: as §1
# [3] = Terminal half life in rat at 20 mg/kg, po; assay type: ADME, organism-based; parameters: dose 20 mg/kg, route oral; conditions: in vivo, read-out: beta t1/2 (converted); procedure, shortened: as §1
# [4] = AUC (0 to t) in rat at 20 mg/kg, po; assay type: ADME, organism-based; parameters: dose 20 mg/kg, route oral; conditions: plasma; procedure, shortened: as §1
# Mus musculus [5] = species on record: Mus musculus; assay: animal or person; conditions: ICR, Blood, po, 1 h, read-out: INH
# Mus musculus [6] = species on record: Mus musculus; assay: animal or person; conditions: ICR, Blood, po, 1 h, read-out: INH; remark: listed apart in the source
Structure (SMILES),Tmax [1],Cmax [2],half-life [3],AUC(0-t) [4],inhibition in vivo at 3 mg/kg (Mus musculus [5]),inhibition in vivo at 10 mg/kg (Mus musculus [6])
Cl.N[C@@H](CC(=O)N1CCn2nnc(C(F)F)c2C1)Cc1cc(F)c(F)cc1F,1 h,695 ng/mL,2.27 h,2520 ng·h/mL,,
N[C@@H](CC(=O)N1CCn2nnc(C(F)(F)F)c2C1)Cc1cc(F)c(F)cc1F.O=C(O)/C=C/C(=O)O,0.88 h,965 ng/mL,2.53 h,4560 ng·h/mL,19%,27%
Cl.NC(=O)c1nnn2c1CN(C(=O)C[C@H](N)Cc1cc(F)c(F)cc1F)CC2,0.63 h,231 ng/mL,2.23 h,871 ng·h/mL,,
Cl.N[C@@H](CC(=O)N1CCn2nnc(-c3ccc(C(=O)O)cc3)c2C1)Cc1cc(F)c(F)cc1F,0.38 h,600 ng/mL,2.18 h,1130 ng·h/mL,,
N[C@@H](CC(=O)N1CCn2nnc(-c3ccccn3)c2C1)Cc1cc(F)c(F)cc1F.O=C(O)/C=C/C(=O)O,1.38 h,484 ng/mL,2.67 h,2510 ng·h/mL,,
Cl.N[C@@H](CC(=O)N1CCn2nnc(-c3ccco3)c2C1)Cc1cc(F)c(F)cc1F,1 h,255 ng/mL,1.87 h,730 ng·h/mL,,
N[C@@H](CC(=O)N1CCn2nnc(-c3cnco3)c2C1)Cc1cc(F)c(F)cc1F.O=C(O)/C=C/C(=O)O,1.88 h,475 ng/mL,1.35 h,1640 ng·h/mL,,
